{"data": "Results pooled from the literature", "cell line": "HepG2", "read-out": "cell growth or viability", "note": "Protocols differ between the studies behind these lines."}
{"SMILES": "COc1ccc2c(c1)c1c(n2CO)CN2CCc3cc(OC)c(OCc4ccc(F)cc4)cc3C2C1 (stereo not shown)", "conditions": "5 µM, 24 h", "endpoint": "viability", "value": "104%"}
{"SMILES": "CNc1cccc2cc(C(=O)Nc3ccc(C(=O)O)cc3)c(=O)[nH]c12", "test": "CCK-8", "conditions": "10 µM, 48 h", "endpoint": "cell death", "value": "1.5%"}
{"SMILES": "CCCCCCCCCCCCCCCCOP(=O)([O-])OCC[N+](C)(C)C", "test": "MTS", "conditions": "24 h", "endpoint": "CC50", "value": "> 20 µM"}
{"SMILES": "COc1cc2c(cc1OCc1ccccc1F)C1Cc3c(n(CO)c4ccccc34)CN1CC2 (stereo not shown)", "conditions": "5 µM, 24 h", "endpoint": "viability", "value": "119%"}
{"SMILES": "CNc1cccc2cc(C(=O)NCCc3cccc(C(=O)O)c3)c(=O)[nH]c12", "test": "CCK-8", "conditions": "10 µM, 48 h", "endpoint": "cell death", "value": "5.9%"}
{"SMILES": "CC1=C(C)C(c2ccc[nH]2)=NC1=Cc1ccc(CCCCCCCCCC(C)O)[nH]1 (stereo not shown)", "endpoint": "IC50", "value": "9.38 µM"}
{"SMILES": "COc1ccc2c(c1)c1c(n2CO)CN2CCc3cc(OC)c(OCC(F)(F)F)cc3C2C1 (stereo not shown)", "conditions": "5 µM, 24 h", "endpoint": "viability", "value": "102%"}
{"SMILES": "COc1ccc(CCN2CCC(Nc3nc4ccccc4n3Cc3ccc(F)cc3)CC2)cc1", "test": "resazurin", "conditions": "10 µM, 24 h", "endpoint": "viability", "value": "68%"}
{"SMILES": "COC1=CC(c2ccc[nH]2)=NC1=Cc1ccc(CCCCCCCCCCCCO)[nH]1", "endpoint": "IC50", "value": "6.18 µM"}
{"SMILES": "COc1cc2[nH]c(C)c(-c3ccc(Oc4ccc(F)cc4)cc3)c(=O)c2cc1Cl", "test": "resazurin", "endpoint": "IC50", "value": "> 10 µM"}
{"SMILES": "COc1ccc2c(c1)c1c(n2CO)CN2CCc3cc(OCc4ccccc4)c(OC)cc3C2C1 (stereo not shown)", "conditions": "10 µM, 24 h", "endpoint": "viability", "value": "111%"}
{"SMILES": "COc1cc2[nH]c(C)c(-c3ccc(Oc4ccc(F)c(OC(F)(F)F)c4)cc3)c(=O)c2cc1Cl", "test": "resazurin", "endpoint": "IC50", "value": "> 10 µM"}
{"SMILES": "CC(=O)O[C@@H]1c2c(ccc3ccc(=O)oc23)OC(C)(C)[C@@H]1OC(=O)C1(C)OC1C (stereo partly shown)", "test": "WST-1", "endpoint": "IC50", "value": "20.7 µM"}
{"SMILES": "COc1ccc(-c2nc3ncccn3c2NC(C)(C)CC(C)(C)C)cc1O", "test": "MTT", "conditions": "25 µM, 48 h", "endpoint": "viability", "value": "77.7%"}
{"SMILES": "CCCCCCn1c(-c2cccc(Cl)c2)n[nH]c1=S", "test": "resazurin", "conditions": "50 µM, 24 h", "endpoint": "viability", "value": "92%"}
{"SMILES": "COc1cc2[nH]c(C)c(-c3ccc(Oc4ccc(OC(F)(F)F)c(F)c4)cc3)c(=O)c2cc1Cl", "test": "resazurin", "endpoint": "IC50", "value": "> 10 µM"}
{"SMILES": "COC1=CC(c2cccn2C)=NC1=Cc1ccc(CCCCCCCCCC(C)O)[nH]1 (stereo not shown)", "endpoint": "IC50", "value": "> 100 µM"}
{"SMILES": "COc1cc2[nH]c(C)c(-c3ccc(Oc4ccc(C(F)(F)F)cc4)cc3)c(=O)c2cc1Cl", "test": "resazurin", "endpoint": "IC50", "value": "> 10 µM"}
{"SMILES": "COC(=O)[C@]1(O)C[C@@H](O)[C@@H](O)[C@H](OC(=O)/C=C/c2ccc(O)c(O)c2)C1", "test": "WST-1", "endpoint": "IC50", "value": "30.9 µM"}
{"SMILES": "COC1=CC(c2ccc[nH]2)=NC1=Cc1ccc(CCCCCCCCCCCO)[nH]1", "endpoint": "IC50", "value": "11.4 µM"}
{"SMILES": "CNc1cccc2cc(C(=O)NCc3ccc(C(=O)O)cc3)c(=O)[nH]c12", "test": "CCK-8", "conditions": "10 µM, 48 h", "endpoint": "cell death", "value": "6.1%"}
{"SMILES": "CC(C)(C)CC(C)(C)Nc1c(-c2ccccc2)nc2ncccn12", "test": "MTT", "conditions": "25 µM, 48 h", "endpoint": "viability", "value": "67.4%"}
{"SMILES": "N=C(N/N=C/c1ccccc1)N/N=C/c1ccccc1F", "test": "resazurin", "conditions": "24 h", "endpoint": "IC50", "value": "60 µM"}
{"SMILES": "COc1ccc2cc3[n+](cc2c1OC)CCc1cc2c(cc1-3)OCO2", "conditions": "10 µM, 24 h", "endpoint": "viability", "value": "102%"}
{"SMILES": "CC(C)(C)CC(C)(C)Nc1c(-c2cccnc2)nc2ncccn12", "test": "MTT", "conditions": "25 µM, 48 h", "endpoint": "viability", "value": "92.5%"}
